The source of these data is PubChem BioAssay AID504383 (The Scripps Research Institute Molecular Screening Center, 2011).

Among all 2,500 compounds or so, about 1,200 (48%) were called active.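 Rule for the calls: active = mean activation above the low control average plus 3 SD, as set in the primary screen (cut at about 12% in these data); inactive = the rest.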 The set was probably picked from earlier hits. This is one part of the list.

This test concerns the target Troponin I, cardiac muscle (Homo sapiens) + Troponin T, cardiac muscle (Homo sapiens) + Troponin C, slow skeletal and cardiac muscles (Homo sapiens) (UniProt P19429+P45379+P63316). The test is described as follows: calcium sensitizers of cardiac thin filaments – biochemical, IANBD-TnC fluorescence, triplicate, confirmation (AID 504383).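 Note: 0% = DMSO at 0.472 mM calcium and 100% = DMSO at 2.9 mM calcium.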 The note with it: IANBD-labeled cardiac RTF, Ca2+ sensitivity fluorescence; at 7.2 µM; stronger effect = higher value; scaled from EC20 to saturating calcium; tested at EC20 calcium, 0.472 mM. In short, it runs like this: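 Assay system: labelled regulated thin filament protein complex; schedule: 15 min compound incubation with filaments at 25 °C; benchmarks: low control EC20 calcium, high control EC100 calcium; reagent: Ca2+ 0.472 mM, EC20 level; doses: one dose, 7.2 µM nominal; evaluation: fluorescence gain scaled between EC20 and EC100 calcium controls; signal: filament fluorescence intensity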
Consider `Cc1cc(C)n2nc3nc4c(cc3c2n1)CCCC4`, for which the activation was 89.3% (active). Next, `COc1ccc(NC(=O)NS(=O)(=O)c2ccc(C)cc2)cn1`: 7.89% (inactive). The figure for `COc1ccc(NC(=O)/C(C#N)=C\c2ccc(N3CCOCC3)o2)cc1` is 32.2% (active); for `CC1=NN(C(=O)c2ccccc2-n2cccc2)C(O)(C(F)(F)F)C1` (stereo not drawn) it is 15.7% (active).

`O=c1c2ccccc2nc(SCc2nc(-c3ccccc3)no2)n1-c1ccc(F)cc1`: the activation is 2.61% (inactive).

Consider `CCOC(=O)c1c(-c2ccccc2)csc1NC(=O)/C(C#N)=C/c1ccc(O)c(OC)c1`, for which the activation was 23.8% (active). With `COc1ccc(Cl)cc1-c1nc(SCC(=O)NC(C)C)n[nH]1`, the activation is 8.01% (inactive). The figure for `O=C(Nc1ccc(S(=O)(=O)Nc2ncccn2)cc1)c1nn(Cc2ccccc2)c(=O)c2ccccc12` is 736% (active). `c1ccc(-c2nc(-c3ccco3)n3ccccc23)cc1`: the activation was 1.15% (inactive).

Turning to `C=CCOc1ccc(/C=C2\SC(=Nc3cccnc3)NC2=O)cc1`, the activation is 6.73% (inactive). Consider `CN1CCc2c(sc3c2C(=O)NC(c2cccs2)N3)C1` (stereo not drawn), for which the activation is 9.65% (inactive). Next, `CC(C(=O)NNS(=O)(=O)c1cccc(C(F)(F)F)c1)n1nnc(N2CCOCC2)n1` (stereo not drawn): 5.72% (inactive); `CCN(CC)c1ccc(/C=C/c2cccc[n+]2C)c(OC)c1`: 63.4% (active); `CCOc1ccc(-c2nc3scc(-c4cccs4)c3c(=O)[nH]2)cc1`: 54.4% (active). Next, `Cc1cccc(NC(=O)CSc2nnc(CSc3nc(C)cc(C)n3)n2Cc2ccco2)c1`: 8.24% (inactive); `O=C(COC(=O)/C=C/c1ccccc1[N+](=O)[O-])NNC(=O)c1ccc(F)cc1`: 9.23% (inactive); `COc1cc2c(cc1OC)-c1cc3ccc4c(c3c[n+]1CC2)OCO4`: 15.6% (active).

Turning to `CC1(C)CC2(CCCN(C(=S)Nc3ccccc3)C2)CCO1` (stereo not drawn), the activation is 17.2% (active). The figure for `CCc1ccc(C(=O)Nc2cccnc2Oc2ccc(Cl)cc2)cc1` is 22% (active). With `CN1C=CC2=C(C#N)C(N)C(C#N)(C#N)[C@H](c3ccccc3)[C@H]2C1` (stereo partly drawn), the activation is 6.1% (inactive).

Turning to `CN1CCCC(OC(=O)c2ccccc2Br)C1` (stereo not drawn), the activation was 67% (active).

In the case of `CCOC(=O)C1=C(COC(=O)c2ccc3ccccc3c2O)NC(=O)NC1C` (stereo not drawn), the activation was 6.83% (inactive). Consider `COC(=O)c1[nH]c2ccc(C)cc2c1NC(=O)C(C)N1CCN(C2CCCCC2)CC1` (stereo not drawn), for which the activation was 10.5% (inactive). The figure for `CC(C)CN1CCN(Cc2cccn2-c2ccc(Cl)cn2)CC1CCO` (stereo not drawn) is 155% (active); for `Cc1n[nH]c(C)c1N1C(=O)c2cccc3c(N4CCCCCC4)ccc(c23)C1=O` it is 5.61% (inactive). For `CN(C)c1ccc(/C=N/NC(=O)c2cnc3ccccc3c2)cc1`, the activation is 6.1% (inactive).

As for `O=C(NCc1ccco1)C1Cc2ccccc2CN1C(=O)c1ccco1` (stereo not drawn), the activation is 2880% (active). With `CCN(CC)C(=S)SCC(=O)c1c(C)[nH]c2ccccc12`, the activation was 27% (active).
